Test results: ChEMBL document CHEMBL1687879, “Synthesis, glucose uptake activity and structure-activity relationships of some novel glitazones incorporated with glycine, aromatic and alicyclic amine moieties via two carbon acyl linker” (2011)

What was measured:
Type in all cases: functional, Diaphragm
[1] = Antidiabetic activity in rat hemidiaphragm assessed as glucose uptake at 2 mg after 45 mins in presence of insulin
Outline: (§1)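 Isolated rat hemi-diaphragm in Tyrode, test agent at 1 mg or 2 mg with or without insulin; 45 min incubation at 21 °C, shaking at 60 cycles/min. Medium glucose measured by GOD/POD enzymatic method; uptake expressed as mg/dl/45 min. Run in triplicate, mean ± SEM; groups compared by one-way ANOVA with Dunnett's post-test.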

[2] = Antidiabetic activity in rat hemidiaphragm assessed as glucose uptake at 1 mg after 45 mins in presence of insulin; outline: as §1
[3] = Antidiabetic activity in rat hemidiaphragm assessed as glucose uptake at 1 mg after 45 mins in absence of insulin; outline: as §1
[4] = Antidiabetic activity in rat hemidiaphragm assessed as glucose uptake at 2 mg after 45 mins in absence of insulin; outline: as §1

Row | Structure (SMILES) | Activity [1] [mg/dL] | Activity [2] [mg/dL] | Activity [3] [mg/dL] | Activity [4] [mg/dL]
1 | O=C(CN1C(=O)S/C(=C\c2ccc(Cl)cc2)C1=O)Nc1ccccc1 | 36.66 | 36.03 | 16.83 | 16.9
2 | O=C(CN1C(=O)S/C(=C\c2ccccc2Cl)C1=O)Nc1ccccc1 | 27.16 | 26.03 | 13.81 | 14.03
3 | O=C(CN1C(=O)S/C(=C\c2cccc(Cl)c2)C1=O)Nc1ccccc1 | 40.5 | 39 | 17.83 | 17.63
4 | CCOC(=O)CNC(=O)CN1C(=O)S/C(=C\c2ccc(OC)cc2)C1=O | 43.07 | 41.5 | 18.28 | 18.79
5 | O=C(COc1ccc(/C=C2\SC(=O)NC2=O)cc1)Nc1ccccc1 | 42.69 | 41.16 | 18.46 | 18.5
6 | O=C(COc1ccc(/C=C2\SC(=S)NC2=O)cc1)Nc1ccccc1 | 35.33 | 34.66 | 16.16 | 16.33
7 | CCc1cccc(CC)c1NC(=O)COc1ccc(/C=C2\SC(=S)NC2=O)cc1 | 28.5 | 28.83 | 14.5 | 15.66
8 | CCc1cccc(CC)c1NC(=O)COc1ccc(/C=C2\SC(=O)NC2=O)cc1 | 29.8 | 29 | 15.82 | 15
9 | COc1ccc(NC(=O)COc2ccc(/C=C3\SC(=O)NC3=O)cc2)cc1 | 35.66 | 34.16 | 16.66 | 16.83
10 | COc1ccc(NC(=O)COc2ccc(/C=C3\SC(=S)NC3=O)cc2)cc1 | 37.09 | 35 | 16.91 | 17.01
11 | Cc1ccc(NC(=O)COc2ccc(/C=C3\SC(=O)NC3=O)cc2)cc1 | 33.5 | 33.83 | 16 | 16.16
12 | Cc1ccc(NC(=O)COc2ccc(/C=C3\SC(=S)NC3=O)cc2)cc1 | 34.16 | 33.79 | 15.33 | 16.56
13 | COc1ccc(/C=C2\SC(=O)N(CC(=O)Nc3ccccc3)C2=O)cc1 | 43.9 | 42.16 | 18.71 | 19.66
14 | O=C(CN1C(=O)S/C(=C\c2ccc(Cl)cc2Cl)C1=O)Nc1ccccc1 | 42.44 | 41.93 | 18.33 | 18.5
15 | O=C(CN1C(=O)S/C(=C\c2ccccc2O)C1=O)Nc1ccccc1 | 42.26 | 41.85 | 18 | 18.33
16 | O=C(CN1C(=O)S/C(=C\C=C\c2ccccc2)C1=O)Nc1ccccc1 | 36.66 | 36.16 | 15 | 16.16
17 | O=C(CN1C(=O)S/C(=C\c2ccccc2)C1=O)Nc1ccccc1 | 39 | 38.3 | 17.72 | 18
18 | O=C(CN1C(=O)S/C(=C\c2ccco2)C1=O)Nc1ccccc1 | 32.29 | 32.16 | 15.66 | 15.86
19 | COc1cc(/C=C2\SC(=O)N(CC(=O)Nc3ccccc3)C2=O)ccc1O | 30.83 | 28.5 | 15.5 | 16.96
20 | CN(CCOc1ccc(CC2SC(=O)NC2=O)cc1)c1ccccn1 (stereo not given) [ROSIGLITAZONE] | 50.33 | 48.34 | 19 | 20.36
